{"source": "PubChem BioAssay", "note": "The list shows a part of the results. Values without a mark were called inactive. The source made the active and inactive calls.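 The calls were made as follows, unless noted: active = mean activation over triplicate wells above the hit cutoff derived from the earlier primary screen (cut at about 11% in these data); inactive = the rest.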"}
{"tested_on": "DAF-12 nuclear receptor (Heterodera glycines), GAL4-LBD fusion", "experiment": "H. glycines DAF-12 receptor agonists, confirmation, cell-based, luminescence, HEK293, GAL4-LBD fusion (AID 743050);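 also: 0% = DMSO low control and 100% = 2 mM sodium butyrate high control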", "details": "HEK293 GAL4-hgDAF12 luciferase reporter, agonist mode; at 6.8 µM; hits give high values; percent of butyrate response"}
{"smiles": "CC(=O)Nc1cccc(C(=O)OCC(=O)c2ccc3c(c2)OCO3)c1", "activation": "16.6% (active)"}
{"smiles": "Nc1ccc(C(=O)Nc2ccccc2N)cc1", "activation": "85.4% (active)"}
{"smiles": "Clc1ccc(Nc2ccc3ccccc3n2)cc1", "activation": "28.6% (active)"}
{"smiles": "Cc1cc(OCc2cc(C(=O)NCc3cc(C(C)C)no3)no2)cc(C)c1Cl", "activation": "20.9% (active)"}
{"smiles": "O=C(Nc1ncccc1O)c1ccc(C(=O)c2ccccc2)cc1", "activation": "84.2% (active)"}
{"smiles": "Brc1ccccc1C1N=C(c2ccccc2)NO1", "note": "(centres undefined)", "activation": "19.6% (active)"}
{"smiles": "Oc1cccc2ccc(/C=C/c3ccc(Br)s3)nc12", "activation": "15.8% (active)"}
{"smiles": "Brc1ccc(-c2noc(-c3ccccc3)n2)o1", "activation": "18.7% (active)"}
{"smiles": "Cn1c(=NC(=O)c2ccco2)sc2cccc(F)c21", "activation": "22.9% (active)"}
{"smiles": "Oc1ccccc1-c1cc(-c2ccc(Cl)cc2)n[nH]1", "activation": "29.5% (active)"}
{"smiles": "Cc1ccnc(Nc2nc3ccccc3s2)n1", "activation": "15% (active)"}
{"smiles": "Cc1ccc(-n2cc3ccc([N+](=O)[O-])cc3n2)cc1", "activation": "22.6% (active)"}
{"smiles": "OC(c1ccccc1)c1nc(-c2cnc3ccccc3c2)cs1", "note": "(centres undefined)", "activation": "26.4% (active)"}
{"smiles": "Cc1cccc(NC(=S)NC(=O)c2ccc(Br)o2)c1", "activation": "11.1% (active)"}
{"smiles": "O=C(Nc1ccn(Cc2ccccc2)n1)c1cccc(F)c1", "activation": "15.6% (active)"}
{"smiles": "O=C(NC(=O)c1ccccc1)Nc1ccccc1O", "activation": "19.6% (active)"}
{"smiles": "c1ccc(Cc2c(-c3ccco3)nc3c4ccccc4ccn23)cc1", "activation": "16.6% (active)"}
{"smiles": "Cn1c(=NC(=O)C2CC2)sc2cc(F)cc(F)c21", "activation": "5.29%"}
{"smiles": "O=C(Nc1ccccc1)Nc1nc2ccccc2s1", "activation": "20.4% (active)"}
{"smiles": "Brc1ccc2nc(N3CCCC3)sc2c1", "activation": "12.5% (active)"}
{"smiles": "Cc1cc(N=Nc2ccc3ccccc3c2)ccc1O", "activation": "24.5% (active)"}
{"smiles": "Cc1ccc(NC(=O)c2cc3ccccc3o2)cc1", "activation": "22% (active)"}
{"smiles": "COc1ccc2nc(-c3ccccn3)ccc2c1", "activation": "16.7% (active)"}
{"smiles": "Cc1cccc(/C(N)=N/OC(=O)c2ccccc2Cl)c1", "activation": "21.4% (active)"}
{"smiles": "Cn1c(NC(=O)c2ccccc2)nc2ccccc21", "activation": "19.1% (active)"}
{"smiles": "Cc1ccc(SCCSc2ncccn2)cc1", "activation": "14.6% (active)"}
{"smiles": "CS(=O)(=O)N1CCc2nc(-c3ccccc3)sc2C1", "activation": "10.3%"}
{"smiles": "c1cnc(N2CCN(c3ccc4ccccc4n3)CC2)nc1", "activation": "16.9% (active)"}
{"smiles": "COc1ccc(C2=NN(C(=O)c3ccccc3C(=O)O)C(c3ccccc3O)C2)cc1", "note": "(centres undefined)", "activation": "4.93%"}
{"smiles": "Cc1cccc(NC(=O)c2ccc3ccccc3n2)n1", "activation": "17% (active)"}
{"smiles": "O=C(c1cnn(-c2ccc(Cl)cc2)c1)c1ccccc1O", "activation": "12.9% (active)"}
{"smiles": "CCOC(=O)c1cn[nH]c1NC(=S)Nc1ccccc1", "activation": "15.6% (active)"}
{"smiles": "NC(=O)c1ccccc1N=Cc1ccc2ccccc2c1", "activation": "15.7% (active)"}
{"smiles": "Brc1ccc(C2CC(c3ccccc3)=Nc3ccccc3N2)cc1", "note": "(centres undefined)", "activation": "17.4% (active)"}
{"smiles": "CN1CCN(c2ccc(NC(=O)c3ccc4c(c3)OCCO4)cc2Cl)CC1", "activation": "9.5%"}
{"smiles": "Cc1ccnc(NC(=O)CCNS(=O)(=O)c2ccc(C)c(C)c2)c1", "activation": "17.9% (active)"}
{"smiles": "Cc1ccc(C(=O)Nc2ccc(C)c(S(=O)(=O)N(C)C)c2)s1", "activation": "11.2% (active)"}
{"target": "Oxysterols receptor LXR-beta (Homo sapiens) (UniProt P55055)", "sequence (P55055 whole entry, looked up, the tested form may be a part)": "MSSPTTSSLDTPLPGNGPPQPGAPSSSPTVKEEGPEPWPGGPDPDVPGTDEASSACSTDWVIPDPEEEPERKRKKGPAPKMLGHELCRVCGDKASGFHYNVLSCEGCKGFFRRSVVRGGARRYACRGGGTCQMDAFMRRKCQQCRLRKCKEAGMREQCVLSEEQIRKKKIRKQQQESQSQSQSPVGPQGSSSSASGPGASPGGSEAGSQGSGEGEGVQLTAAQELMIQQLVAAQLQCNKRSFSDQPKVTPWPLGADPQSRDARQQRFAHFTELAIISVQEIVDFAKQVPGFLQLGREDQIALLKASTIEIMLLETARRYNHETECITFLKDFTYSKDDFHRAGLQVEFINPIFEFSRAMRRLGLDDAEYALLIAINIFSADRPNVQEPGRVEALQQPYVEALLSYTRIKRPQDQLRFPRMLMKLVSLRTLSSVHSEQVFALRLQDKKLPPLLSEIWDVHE", "experiment": "LXR agonists, Gal4 luciferase reporter, confirmation, counter-screen for hgDAF-12 agonist project, cell-based, luminescence, HEK293, H. glycines campaign (AID 743051;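 active = mean activation of the triplicate above a set limit carried over from the primary screen, none filed active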)", "details": "24 h, at 6.8 µM, hits give high values", "in_short": "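Test system: HEK293 cells with Gal4-LXR and tk-luc reporter | Incubation: 24 h exposure, 37 °C | Signal: One-Glo luminescence after 15 min | Measure: % activation versus DMSO and positive controls | Benchmarks: DMSO low control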", "units": {"activation": "%"}}
{"smiles": "CC(=O)Nc1cccc(C(=O)OCC(=O)c2ccc3c(c2)OCO3)c1", "activation": 1.1}
{"smiles": "Nc1ccc(C(=O)Nc2ccccc2N)cc1", "activation": 0.48}
{"smiles": "Clc1ccc(Nc2ccc3ccccc3n2)cc1", "activation": 1.31}
{"smiles": "Cc1cc(OCc2cc(C(=O)NCc3cc(C(C)C)no3)no2)cc(C)c1Cl", "activation": 0.62}
{"smiles": "O=C(Nc1ncccc1O)c1ccc(C(=O)c2ccccc2)cc1", "activation": 0.71}
{"smiles": "Brc1ccccc1C1N=C(c2ccccc2)NO1", "note": "(centres undefined)", "activation": 0.87}
{"smiles": "Oc1cccc2ccc(/C=C/c3ccc(Br)s3)nc12", "activation": 0.56}
{"smiles": "Brc1ccc(-c2noc(-c3ccccc3)n2)o1", "activation": 0.75}
{"smiles": "Cn1c(=NC(=O)c2ccco2)sc2cccc(F)c21", "activation": 0.76}
{"smiles": "Oc1ccccc1-c1cc(-c2ccc(Cl)cc2)n[nH]1", "activation": 1.15}
{"smiles": "Cc1ccnc(Nc2nc3ccccc3s2)n1", "activation": 1.12}
{"smiles": "Cc1ccc(-n2cc3ccc([N+](=O)[O-])cc3n2)cc1", "activation": 0.97}
{"smiles": "OC(c1ccccc1)c1nc(-c2cnc3ccccc3c2)cs1", "note": "(centres undefined)", "activation": 0.98}
{"smiles": "Cc1cccc(NC(=S)NC(=O)c2ccc(Br)o2)c1", "activation": 0.48}
{"smiles": "O=C(Nc1ccn(Cc2ccccc2)n1)c1cccc(F)c1", "activation": 0.7}
{"smiles": "O=C(NC(=O)c1ccccc1)Nc1ccccc1O", "activation": 1.13}
{"smiles": "c1ccc(Cc2c(-c3ccco3)nc3c4ccccc4ccn23)cc1", "activation": 0.76}
{"smiles": "Cn1c(=NC(=O)C2CC2)sc2cc(F)cc(F)c21", "activation": 0.25}
{"smiles": "O=C(Nc1ccccc1)Nc1nc2ccccc2s1", "activation": 1.06}
{"smiles": "Brc1ccc2nc(N3CCCC3)sc2c1", "activation": 0.64}
{"smiles": "Cc1cc(N=Nc2ccc3ccccc3c2)ccc1O", "activation": 1.16}
{"smiles": "Cc1ccc(NC(=O)c2cc3ccccc3o2)cc1", "activation": 0.74}
{"smiles": "COc1ccc2nc(-c3ccccn3)ccc2c1", "activation": 1.05}
{"smiles": "Cc1cccc(/C(N)=N/OC(=O)c2ccccc2Cl)c1", "activation": 1.18}
{"smiles": "Cn1c(NC(=O)c2ccccc2)nc2ccccc21", "activation": 0.86}
{"smiles": "Cc1ccc(SCCSc2ncccn2)cc1", "activation": 0.89}
{"smiles": "CS(=O)(=O)N1CCc2nc(-c3ccccc3)sc2C1", "activation": 0.56}
{"smiles": "c1cnc(N2CCN(c3ccc4ccccc4n3)CC2)nc1", "activation": 0.78}
{"smiles": "COc1ccc(C2=NN(C(=O)c3ccccc3C(=O)O)C(c3ccccc3O)C2)cc1", "note": "(centres undefined)", "activation": 0.19}
{"smiles": "Cc1cccc(NC(=O)c2ccc3ccccc3n2)n1", "activation": 0.69}
{"smiles": "O=C(c1cnn(-c2ccc(Cl)cc2)c1)c1ccccc1O", "activation": 0.81}
{"smiles": "CCOC(=O)c1cn[nH]c1NC(=S)Nc1ccccc1", "activation": 1.01}
{"smiles": "NC(=O)c1ccccc1N=Cc1ccc2ccccc2c1", "activation": 0.4}
{"smiles": "Brc1ccc(C2CC(c3ccccc3)=Nc3ccccc3N2)cc1", "note": "(centres undefined)", "activation": 0.65}
{"smiles": "CN1CCN(c2ccc(NC(=O)c3ccc4c(c3)OCCO4)cc2Cl)CC1", "activation": 0.88}
{"smiles": "Cc1ccnc(NC(=O)CCNS(=O)(=O)c2ccc(C)c(C)c2)c1", "activation": 0.55}
{"smiles": "Cc1ccc(C(=O)Nc2ccc(C)c(S(=O)(=O)N(C)C)c2)s1", "activation": 0.45}
